How the values were obtained:
[1] = target: cAMP-dependent protein kinase catalytic subunit alpha (Rattus norvegicus) (UniProt P27791); experiment: In vitro inhibition of cAMP-dependent kinase Protein kinase A isolated from rat brain by 100 uM.
Outline: (§1)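 PKA catalytic subunit at 4 ng/mL in 20 mM Tris with 10 μM histone, 100 μM dibutyryl-cAMP and 100 μM [³²P]ATP. Percent inhibition measured at 100 μM test compound.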

[2] = target: T1, Protein kinase C, PKC; classical (Rattus norvegicus, UniProt P05696+P68403+P63319); experiment: In vitro inhibition of [32P] incorporation into histones by rat brain partially purified Protein kinase C in the presence of PMA, [Ca2+] and phosphatidylserine.
Outline: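 Partially purified rat brain PKC activated by PMA, Ca²⁺ and phosphatidylserine. Read-out is inhibition of ³²P incorporation into histones. Some values are extrapolated.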

[3] = target: T2, Protein kinase C alpha type (Rattus norvegicus, UniProt P05696); experiment: Effect of Phosphatidylserine on inhibition of Protein kinase C alpha
[4] = target: T2, Protein kinase C alpha type; experiment: Inhibition of [3H]-phorbol dibutyrate binding to Protein kinase C alpha
[5] = target: cAMP-dependent protein kinase catalytic subunit alpha (Rattus norvegicus) (UniProt P27791); experiment: (§2) Inhibition of cAMP-dependent kinase PKA(Protein kinase A) catalytic subunit at 100 uM; outline: as §1
[6] = target: T1, Protein kinase C, PKC; classical; experiment: Inhibition of PMA and [Ca2+] induced 32P incorporation into histones by partially purified rat brain Protein kinase C
Outline: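 Partially purified rat brain PKC activated by PMA, Ca²⁺ and phosphatidylserine. Read-out is inhibition of ³²P incorporation into histones. IC50 taken from concentration-inhibition curves run up to 100 μM inhibitor. Some values are extrapolated.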

[7] = target: cAMP-dependent protein kinase catalytic subunit alpha (Rattus norvegicus, UniProt P27791); experiment: as §2
[8] = target: cAMP-dependent protein kinase catalytic subunit alpha (Rattus norvegicus) (UniProt P27791); experiment: Inhibition of cAMP-dependent kinase PKA (Protein kinase A) catalytic subunit at 100 uM; outline: as §1

Row | SMILES | inhibition [1] [%] | IC50 [2] [µM] | further results
1 | CCCCCCCCCCCCC(=O)N1CCCCC1CNC(=O)[C@@H](N)CO (some centres not stated) | 0 | 45 | –
2 | CCCCCCCCCCCCCCCCCC(=O)N1CCCCC1CNC(=O)[C@@H](N)CCCCN (some centres not stated) | 38 | 36 | –
3 | CCCCCCCCCCCCC(=O)N1CCCCC1CNC(=O)[C@@H](N)CCC(=O)O (some centres not stated) | 0 | – | –
4 | CCCCCCCCCCCCC(=O)N1CCCCC1CNC(=O)[C@@H](N)CCCN=C(N)N (some centres not stated) | 0 | 72 | –
5 | CCCCCCCCCCCCC(=O)N1CCCCC1CNC(=O)[C@H](C)N (some centres not stated) | 0 | 52 | –
6 | CCCCCCCCCCCCC(=O)N1CCCCC1CNC(=O)[C@@H](N)CCC(=O)OCc1ccccc1 (some centres not stated) | 0 | 92 | –
7 | CCCCCCCCCCCCCCC(=O)N1CCCCC1CNC(=O)[C@@H](N)CCCCN (some centres not stated) | – | – | inhibition [5]: 0%; IC50 [6]: 38 µM
8 | CCCCCCCCCCCCC/C=C/[C@@H](O)[C@@H](N)CO [SPHINGOSINE] | – | 57 | IC50 [7]: 98 µM
9 | CCCCCCCCCCCCC(=O)N1CCCCC1CNC(=O)[C@@H](N)CC(C)C (some centres not stated) | – | – | inhibition [5]: 0%; IC50 [6]: 154 µM
10 | CCCCCCCCCCCCC(=O)N1CCCCC1CNC(=O)[C@@H](N)Cc1ncc[nH]1 (some centres not stated) | 0 | 60 | –
11 | CCCCCCCCCCCCCC(=O)N1CCCCC1CN (configuration not stated) | – | – | IC50 [6]: 36 µM; inhibition [8]: 46%
12 | CCCCCCCCCCCCC(=O)N1CCCCC1CNC(=O)CN (configuration not stated) | 0 | 51 | –

More lines, main results first:

Row | inhibition [1] [%] | IC50 [2] [µM] | SMILES | further results
13 | 0 | – | CCCCCCCCC(=O)N1CCCCC1CNC(=O)[C@@H](N)CCCCN (some centres not stated) | –
14 | 0 | 48 | CCCCCCCCCCCCCC(=O)N1CCCCC1CNC(=O)[C@@H](N)CCCCN (some centres not stated) | –
15 | 0 | 45 | CCCCCCCCCCCCCCCC(=O)N1CCCCC1CNC(=O)[C@@H](N)CCCCN (some centres not stated) | –
16 | 0 | 20 | CCCCCCCCCCCCC(=O)N1CCCCC1CNC(=O)[C@@H](N)CCCCN (some centres not stated) | Ki [3]: 12 µM; IC50 [4]: 23 µM
17 | 0 | 72 | CCCCCCCCCCCCC(=O)N1CCCCC1CNC(=O)[C@@H](N)CCC(N)=O (some centres not stated) | –
18 | 0 | – | CCCCCCC(=O)N1CCCCC1CNC(=O)[C@@H](N)CCCCN (some centres not stated) | –
19 | 0 | 102 | CCCCCCCCCCCC(=O)N1CCCCC1CNC(=O)[C@@H](N)CCCCN (some centres not stated) | –
20 | 0 | 34 | CCCCCCCCCCCCC(=O)N1CCCCC1CNC(=O)[C@H](N)CCCCN (some centres not stated) | –
21 | 0 | 23 | CCCCCCCCCCCCC(=O)N1CCCCC1CNC(=O)[C@@H](N)CCCN (some centres not stated) | –
22 | 0 | 46 | CCCCCCCCCCCCCCCCC(=O)N1CCCCC1CNC(=O)[C@@H](N)CCCCN (some centres not stated) | –
23 | 0 | 159 | CCCCCCCCCCCCC(=O)N1CCCCC1CNC(=O)[C@@H](N)CCSC (some centres not stated) | –
24 | 0 | 299 | CCCCCCCCCCC(=O)N1CCCCC1CNC(=O)[C@@H](N)CCCCN (some centres not stated) | –

From ChEMBL document CHEMBL1125218, “Substituted 2-(aminomethyl)piperidines: a novel class of selective protein kinase C inhibitors” (J Med Chem, 1991)
